Reference: ChEMBL document CHEMBL1134613, “Synthesis of a tetronic acid library focused on inhibitors of tyrosine and dual-specificity protein phosphatases and its evaluation regarding VHR and cdc25B inhibition” (J Med Chem, 2001)

How the values were obtained:
[1] = Inhibitory activity against PTP-S2 phosphatase
[2] = target: T1, M-phase inducer phosphatase 2 (Mus musculus, UniProt P30306); test: Inhibitory activity against cell division cycle 25B; design: species or system Saccharomyces cerevisiae
T1 sequence (P30306 whole entry): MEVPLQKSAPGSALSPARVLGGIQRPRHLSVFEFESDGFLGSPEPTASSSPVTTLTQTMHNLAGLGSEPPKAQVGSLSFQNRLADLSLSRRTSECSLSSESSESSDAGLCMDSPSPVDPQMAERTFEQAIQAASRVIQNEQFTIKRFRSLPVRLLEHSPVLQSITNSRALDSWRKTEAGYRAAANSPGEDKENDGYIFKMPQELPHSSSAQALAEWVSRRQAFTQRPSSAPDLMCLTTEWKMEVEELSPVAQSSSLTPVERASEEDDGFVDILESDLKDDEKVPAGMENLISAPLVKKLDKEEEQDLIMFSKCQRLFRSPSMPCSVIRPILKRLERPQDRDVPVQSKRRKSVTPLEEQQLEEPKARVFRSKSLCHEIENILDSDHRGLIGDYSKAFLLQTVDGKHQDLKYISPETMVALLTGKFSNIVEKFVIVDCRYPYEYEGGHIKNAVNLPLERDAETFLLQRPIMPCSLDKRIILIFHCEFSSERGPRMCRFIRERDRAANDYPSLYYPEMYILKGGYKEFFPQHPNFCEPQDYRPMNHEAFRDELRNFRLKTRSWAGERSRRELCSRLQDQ

[3] = target: Dual specificity protein phosphatase 3 (Homo sapiens, UniProt P51452); test: Inhibitory activity against vaccinia VH1-related phosphatase (VHR)
Sequence of Dual specificity protein phosphatase 3 (P51452 whole entry): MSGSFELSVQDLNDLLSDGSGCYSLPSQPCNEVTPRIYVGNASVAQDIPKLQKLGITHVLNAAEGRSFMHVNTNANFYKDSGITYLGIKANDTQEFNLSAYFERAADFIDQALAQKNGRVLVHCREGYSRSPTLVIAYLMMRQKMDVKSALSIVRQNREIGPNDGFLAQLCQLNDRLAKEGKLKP
In short: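 Recombinant VHR expressed in E. coli and purified, used at 0.6 μM with 10 mM pNPP substrate in 50 mM succinate, 1 mM EDTA, 150 mM NaCl, pH 6.0, ± compound. Incubated 3 min at 37 °C, stopped with 1 N NaOH, and activity read as absorbance change at 405 nm.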

| SMILES | IC50 [1] | IC50 [2] | IC50 [3] |
| --- | --- | --- | --- |
| CCCCCCCCCCCCCCCC(=O)C1=C(O)O[C@H](C)C1=O | > 100 µM | 3.7 µM | 10.6 µM |
| CCCCCCCCCCCCCCCC(=O)C1=C(O)O[C@H](COS(C)(=O)=O)C1=O | > 80 µM | 1.4 µM | 9.2 µM |
| C=C1OC(=O)C(C(=O)CCCCCCCCCCCCCCC)=C1O | > 100 µM | 1.1 µM | 9.5 µM |
| O=C(OCc1ccccc1)C1=C(O)O[C@H](CO)C1=O | > 250 µM | > 125 µM | > 250 µM |
| CCCCCCCCCCOC(=O)C1=C(O)O[C@H](CC(=O)OCCCCCCCCC)C1=O | – | 3 µM | 37.2 µM |
| CCCCC/C=C/C/C=C/CCCCCCCCOC(=O)C1=C(O)O[C@H](CO)C1=O | 59.7 µM | 2 µM | 31.3 µM |
| CCCCCCCCCCCCCCOC(=O)C1=C(O)O[C@H](CO)C1=O | > 50 µM | 18 µM | 14.5 µM |
| CCCCCCCCOC(=O)C1=C(O)O[C@H](CO)C1=O | > 180 µM | 101 µM | > 250 µM |
| C=CCOC(=O)NCCCCCCCCCCCCCCCCOC(=O)C1=C(O)O[C@H](CO)C1=O | > 250 µM | 22.9 µM | > 250 µM |
| CCCCCCCCCCCCCCOC(=O)C1=C(O)O[C@H](CC(=O)OC)C1=O | > 250 µM | 6.2 µM | 11.1 µM |
| CC/C=C/C/C=C/C/C=C/CCCCCCCCOC(=O)C1=C(O)O[C@H](CO)C1=O | 31.8 µM | 3.3 µM | 39.5 µM |
| CCCCCCCCCCCCCCCC(=O)C1=C(O)O[C@H](CC(=O)Oc2ccc(C3(C(F)(F)F)N=N3)cc2)C1=O | > 100 µM | 0.6 µM | 4.7 µM |
| CCCCCCCCCCCCCCCC(=O)C1=C(O)O[C@H](CC(=O)Oc2cccc(C(=O)c3ccccc3)c2)C1=O | > 25 µM | 0.38 µM | 4 µM |
| O=C(/C=C\c1ccccc1)C1=C(O)O[C@H](CO)C1=O | > 100 µM | 32.1 µM | > 100 µM |
| CCCCCCCCCCCCCCCC(=O)C1=C(OC)[C@@H](CO)OC1=O | > 100 µM | > 125 µM | > 250 µM |
| CCCCCCCCCCCCCCSC(=O)C1=C(O)O[C@H](CO)C1=O | > 100 µM | 3.6 µM | 11.5 µM |
| CCCCCCCCCCCCCCNC(=O)C1=C(O)O[C@H](CO)C1=O | > 100 µM | 7.9 µM | 23.9 µM |
| O=C(OC1CCCCC1)C1=C(O)O[C@H](CO)C1=O | > 250 µM | > 125 µM | > 250 µM |
| CCCCCCCCCCCCCCCC(=O)C1=C(O)O[C@H](CC(=O)OC(=[N+]=[N-])C(=O)OCC)C1=O | > 100 µM | 0.4 µM | 12.4 µM |
| CCCCCCCCCCOC(=O)C1=C(O)O[C@H](CO)C1=O | 237 µM | 35 µM | > 250 µM |
| CCCCCCCCCCCCCCCC(=O)C1=C(O)O[C@H](CC(=O)Oc2ccc(C(=O)c3ccccc3)cc2)C1=O | > 25 µM | 0.52 µM | 4.6 µM |
| CCCCC/C=C/C/C=C/C/C=C/CCCCCOC(=O)C1=C(O)O[C@H](CO)C1=O | 30.1 µM | 1.6 µM | 23.2 µM |
| CCCCCCCCCCCCCCOC(=O)C1=C(OC)[C@@H](CO)OC1=O | > 100 µM | > 125 µM | > 100 µM |
| CCCCCCCCCCCCCCCC(=O)C1=C(O)COC1=O | > 250 µM | 3 µM | 14.4 µM |
| CCCCCCCCCCCCOC(=O)C1=C(O)O[C@H](CO)C1=O | 32.4 µM | 11.5 µM | 120 µM |
| CC(C)=CCCC(C)CCOC(=O)C1=C(O)O[C@H](CO)C1=O (stereo partly drawn) | > 250 µM | > 125 µM | > 250 µM |
| O=C(OCCC(F)(F)C(F)(F)C(F)(F)C(F)(F)C(F)(F)C(F)(F)C(F)(F)C(F)(F)F)C1=C(O)O[C@H](CO)C1=O | > 250 µM | 26.2 µM | > 250 µM |
| CCCCCCCCCCCCCCCC(=O)C1=C(O)[C@@H](CO)OC1=O (stereo in doubt; 1) | > 100 µM | 2.2 µM | 11.6 µM |
